From ChEMBL document CHEMBL1629675, “Novel inhibitor of Plasmodium histone deacetylase that cures P. berghei-infected mice” (Antimicrob Agents Chemother, 2009)
pIC50: −log10 of the molar value. Activity calls are given as the source filed them. The rule behind the calls is not given here.

What was measured:
Plasmodium falciparum [1] = experiment: Inhibition of HDAC in Plasmodium falciparum 3D7 by fluorescent activity assay; format: organism-based
Plasmodium falciparum [2] = experiment: Antimalarial activity against Plasmodium falciparum 7G8 assessed as parasite growth inhibition after 48 hrs by standard growth inhibition assay; format: functional, organism-based
Plasmodium falciparum [3] = experiment: Antimalarial activity against chloroquine-resistant Plasmodium falciparum FCB1 assessed as parasite growth inhibition after 48 hrs by standard growth inhibition assay; format: functional, organism-based, FcB1/Columbia
Outline: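 Ring-stage cultures of P. falciparum (3D7, FCB1) in RBCs, 2% hematocrit, at 1% parasitemia, incubated 48 h at 37°C in 90% N2/5% O2/5% CO2 with compound; 0.1% Me2SO control, uninfected-RBC background. Parasitemia counted by FACS on 100,000 Sybr green-stained cells; accepted only if controls grew ≥3-fold. Growth inhibition from background-corrected ratio to control. Triplicate, repeated at least twice.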

Plasmodium falciparum [4] = experiment: Antimalarial activity against Plasmodium falciparum HB3 assessed as parasite growth inhibition after 48 hrs by standard growth inhibition assay; format: functional, organism-based
Plasmodium falciparum [5] = experiment: Antimalarial activity against sPlasmodium falciparum VS/1 assessed as parasite growth inhibition after 48 hrs by standard growth inhibition assay; format: functional
Histone deacetylase = experiment: Inhibition of human HDAC in HeLa cells by fluorescent activity assay; format: cell-based
Plasmodium falciparum [6] = experiment: Antimalarial activity against Plasmodium falciparum FCR3 assessed as parasite growth inhibition after 48 hrs by standard growth inhibition assay; format: functional, FCR-3/Gambia
Plasmodium falciparum [7] = experiment: Antimalarial activity against chloroquine-sensitive Plasmodium falciparum 3D7 assessed as parasite growth inhibition after 48 hrs by standard growth inhibition assay; format: functional, organism-based
Plasmodium falciparum [8] = experiment: Antimalarial activity against Plasmodium falciparum Dd2 assessed as parasite growth inhibition after 48 hrs by standard growth inhibition assay; format: functional, organism-based
Plasmodium berghei [9] = experiment: Antimalarial activity against Plasmodium berghei infected in mouse assessed as decrease in parasites in blood at 0.5 mg/kg, ip administered as splited dose measured on day 4 relative to control
Plasmodium berghei [10] = experiment: Antimalarial activity against Plasmodium berghei infected in mouse assessed as decrease in decline in hematocrit rate at 50 mg/kg, […] as splited dose compound with drawn on day 4 measured after 6 weeks; format: functional, organism-based; design: dose 50 mg/kg
Outline: (§1)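 ICR mice (five per group) infected intraperitoneally with 10^6 P. berghei NK56 parasites from a donor mouse, then dosed intraperitoneally with 0, 0.05, 0.5, 5 or 50 mg/kg/day split into two doses for 4 days. Parasitemia was read from Giemsa-stained tail-blood thin smears on day 4 (1,500 cells, two microscopists), with Sybr green confirming negative slides. Parasitemia and hematocrit were taken every 4 days over 6 weeks.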

Plasmodium berghei [11] = experiment: Antimalarial activity against Plasmodium berghei infected in mouse assessed as decrease in parasites in blood at 0.5 mg/kg, ip administered as splited dose compound with drawn on day 4 measured on day 8
Plasmodium berghei [12] = experiment: Antimalarial activity against Plasmodium berghei infected in mouse assessed as decrease in decline in hematocrit rate at 0.5 mg/kg, […] as splited dose compound with drawn on day 4 measured on day 8; format: functional, organism-based; design: dose 0.5 mg/kg; outline: as §1
Plasmodium berghei [13] = experiment: Antimalarial activity against Plasmodium berghei infected in mouse assessed as decrease in parasites in blood at 50 mg/kg, ip administered as splited dose compound with drawn on day 4 measured after 6 weeks
Plasmodium berghei [14] = experiment: Antimalarial activity against Plasmodium berghei infected in mouse assessed as decrease in parasites in blood at 0.05 mg/kg, ip administered as splited dose measured on day 4
Plasmodium berghei [15] = experiment: Antimalarial activity against Plasmodium berghei infected in mouse assessed as decrease in parasites in blood at 5 mg/kg, ip administered as splited dose compound with drawn on day 4 measured on day 20
Plasmodium falciparum [16] = experiment: Antimalarial activity against Plasmodium falciparum 3D7 assessed as parasite regrowth measured after 3 days of compound withdrawal at 2.5 nM by standard growth inhibition assay; format: functional, organism-based
Outline: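 Synchronized 3D7 cultures were exposed to 2.5 nM drug, continuously or over a limited interval, and then the drug was removed. Parasitemia was measured by FACS of Sybr green-stained cells every 12 h for 4 days. Growth inhibition was calculated against 0.1% Me2SO-treated controls. Representative of three experiments.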

Plasmodium berghei [17] = experiment: Antimalarial activity against Plasmodium berghei infected in mouse assessed as decrease in parasites in blood at 5 mg/kg, ip administered as splited dose measured on day 4 relative to control
Mus musculus [18] = experiment: Toxicity in ICR mouse assessed as death after 5 days at 0.5 to 100 mg/kg, iv once daily; format: organism-based; design: dose 0.5-100 mg/kg, route intravenous; conditions: in vivo, 120 h
Mus musculus [19] = experiment: Toxicity in ICR mouse assessed as mild increase in erythroid mass after 5 days at 0.5 to 50 mg/kg, iv once daily; format: organism-based, Erythrocyte; design: dose 0.5-50 mg/kg, route intravenous; conditions: in vivo, 120 h
Plasmodium falciparum [20] = experiment: Antimalarial activity against Plasmodium falciparum 3D7 rings assessed as parasite growth inhibition at […] nM measured at end of the experiment by standard growth inhibition assay; format: functional
Plasmodium falciparum [21] = experiment: Antimalarial activity against Plasmodium falciparum 3D7 rings assessed as parasite growth inhibition at […] nM after 14 hrs by standard growth inhibition assay; conditions: 3D7, 14 h
Mus musculus [22] = experiment: Toxicity in ICR mouse assessed as moderate increase in erythroid mass after 5 days at 0.5 to 100 mg/kg, iv once daily; format: organism-based, Erythrocyte; design: dose 0.5-100 mg/kg, route intravenous; conditions: in vivo, 120 h
Mus musculus [23] = experiment: Toxicity in ICR mouse assessed as mild increase in erythroid mass after 14 days at 5 to 50 mg/kg, iv once daily; format: organism-based, Erythrocyte; design: dose 5-50 mg/kg, route intravenous; conditions: in vivo, 336 h
Plasmodium falciparum [24] = experiment: Antimalarial activity against Plasmodium falciparum 3D7 schizonts assessed as parasite growth inhibition at […] nM after 14 hrs by standard growth inhibition assay; conditions: 3D7, 14 h
Mus musculus [25] = experiment: Toxicity in ICR mouse assessed as clinical signs of distress after 5 days at 0.5 to 100 mg/kg, iv once daily; format: organism-based; design: dose 0.5-100 mg/kg, route intravenous; conditions: in vivo, 120 h
Plasmodium berghei [26] = experiment: Antimalarial activity against Plasmodium berghei infected in iv dosed mouse assessed as decrease in parasites in blood; format: functional, organism-based; conditions: in the assay text read “ip dosed” for “iv dosed”; outline: as §1
Mus musculus [27] = experiment: Toxicity in ICR mouse assessed as moderate increase in erythroid mass after 14 days at 5 to 50 mg/kg, iv once daily; format: organism-based, Erythrocyte; design: dose 5-50 mg/kg, route intravenous; conditions: in vivo, 336 h
Mus musculus [28] = experiment: Toxicity in ICR mouse assessed as severe increase in erythroid mass after 14 days at 5 to 100 mg/kg, iv once daily; format: organism-based, Erythrocyte; design: dose 5-100 mg/kg, route intravenous; conditions: in vivo, 336 h
Plasmodium falciparum [29] = experiment: Antimalarial activity against Plasmodium falciparum 3D7 trophozoites assessed as parasite growth inhibition at […] nM after 14 hrs by standard growth inhibition assay; conditions: 3D7, 14 h
Mus musculus [30] = experiment: Toxicity in ICR mouse assessed as death after 14 days at 5 to 100 mg/kg, iv once daily; format: organism-based; design: dose 5-100 mg/kg, route intravenous; conditions: in vivo, 336 h
Plasmodium berghei [31] = experiment: Antimalarial activity against Plasmodium berghei infected in mouse assessed as mouse survival days at 0.5 mg/kg, […] as splited dose measured on day 4 relative to control; format: functional
Outline: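 P. berghei NK56 blood from donor ICR mice (≥10% parasitemia), diluted in PBS; 10^6 parasites given ip to groups of five ICR mice. Treatment started simultaneously: ip, 0, 0.05, 0.5, 5 or 50 mg/kg/day in two daily doses for 4 days. Mice monitored up to 6 weeks or until death; survival counted from treatment start; paired Student t test.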

Plasmodium falciparum [32] = experiment: Antimalarial activity against Plasmodium falciparum 3D7 trophozoites assessed as parasite growth inhibition at […] nM measured at end of the experiment by standard growth inhibition assay; format: functional
Mus musculus [33] = experiment: Toxicity in ICR mouse assessed as clinical signs of distress after 14 days at 5 to 100 mg/kg, iv once daily; format: organism-based; design: dose 5-100 mg/kg, route intravenous; conditions: in vivo, 336 h
Plasmodium falciparum [34] = experiment: Antimalarial activity against Plasmodium falciparum 3D7 schizonts assessed as parasite growth inhibition at […] nM measured at end of the experiment by standard growth inhibition assay; format: functional
Mus musculus [35] = experiment: Toxicity in ICR mouse assessed as severe increase in erythroid mass after 5 days at 0.5 to 100 mg/kg, iv once daily; format: organism-based, Erythrocyte; design: dose 0.5-100 mg/kg, route intravenous; conditions: in vivo, 120 h
[36] = Plasmodium falciparum, 7G8, 48 h
[37] = Plasmodium falciparum, FcB1/Columbia, 48 h
[38] = Plasmodium falciparum, HB3, 48 h
[39] = Plasmodium falciparum, VS/1, 48 h
[40] = Plasmodium falciparum, FCR-3/Gambia, 48 h
[41] = Plasmodium falciparum, 3D7, 48 h
[42] = Plasmodium falciparum, Dd2, 48 h

## Cl.Nc1cccc(-c2csc(NC(=O)CCCCCCC(=O)NO)n2)c1
Plasmodium falciparum [1]
  pIC50: 7.30
Plasmodium falciparum [2]
  pIC50: 8.00
Plasmodium falciparum [3]
  pIC50: 7.82
Plasmodium falciparum [4]
  pIC50: 7.70
Plasmodium falciparum [5]
  pIC50: 7.64
Histone deacetylase
  IC50: 7.6 nM
Plasmodium falciparum [6]
  pIC50: 7.66
Plasmodium falciparum [7]
  pIC50: 7.52
Plasmodium falciparum [8]
  pIC50: 7.92

## O=C(CCCCCCC(=O)NC12CC3CC(CC(C3)C1)C2)NO
Plasmodium falciparum [1]; Plasmodium falciparum, 3D7
  pIC50: 6.18
Plasmodium falciparum [2]; [36]
  pIC50: 5.00
Plasmodium falciparum [3]; [37]
  pIC50: 5.18
Plasmodium falciparum [4]; [38]
  pIC50: 5.02
Plasmodium falciparum [5]; [39]
  pIC50: 5.09
Histone deacetylase
  IC50: 420 nM
Plasmodium falciparum [6]; [40]
  pIC50: 5.02
Plasmodium falciparum [7]; [41]
  pIC50: 4.96

## Nc1cccc(-c2csc(NC(=O)CCCCCCC(=O)NO)n2)c1 [listing 1 of 2 here]
Plasmodium berghei [9]
  Activity: Active
Plasmodium berghei [10]
  Activity: Active
Plasmodium berghei [11]
  Activity: inactive
Plasmodium berghei [12]
  Activity: Active
Plasmodium berghei [13]
  Activity: Active
Plasmodium berghei [14]
  Activity: inactive
Plasmodium berghei [15]
  Activity: inactive
Plasmodium falciparum [16]
  Activity: Active
Plasmodium berghei [17]
  Activity: Active

## O=C(CCCCCCC(=O)Nc1nc(-c2ccccc2)cs1)NO
Plasmodium falciparum [1]; Plasmodium falciparum, 3D7
  pIC50: 7.52
Plasmodium falciparum [2]; [36]
  pIC50: 8.10
Plasmodium falciparum [3]; [37]
  pIC50: 8.22
Plasmodium falciparum [4]; [38]
  pIC50: 8.15
Plasmodium falciparum [5]; [39]
  pIC50: 8.22
Histone deacetylase
  IC50: 6.6 nM
Plasmodium falciparum [7]; [41]
  pIC50: 7.82
Plasmodium falciparum [8]; [42]
  pIC50: 8.22

## Nc1cccc(-c2csc(NC(=O)CCCCCCC(=O)NO)n2)c1 [listing 2 of 2 here]
Plasmodium falciparum [1]
  pIC50: 9.64
Plasmodium falciparum [2]
  pIC50: 9.40
Mus musculus [18]
  Activity: Non-toxic
Mus musculus [19]
  Activity: Non-toxic
Plasmodium falciparum [20]
  inhibition at 0.00125 µM: < 5%
Plasmodium falciparum [21]
  inhibition at 0.00125 µM: 15%
Plasmodium falciparum [5]
  pIC50: 9.00
Mus musculus [22]
  Activity: Non-toxic
Mus musculus [23]
  Activity: Non-toxic
Plasmodium falciparum [24]
  inhibition at 0.00125 µM: 25%
Histone deacetylase
  IC50: 3.9 nM
Mus musculus [25]
  Activity: Non-toxic
Plasmodium berghei [26]
  IC50: 0.5 mg/kg/day
Mus musculus [27]
  Activity: Non-toxic
Mus musculus [28]
  Activity: Non-toxic
Plasmodium falciparum [29]
  inhibition at 0.00125 µM: 35%
Mus musculus [30]
  Activity: Non-toxic
Plasmodium berghei [31]
  Survival: 23.6 days
Plasmodium falciparum [32]
  inhibition at 0.00125 µM: 25%
Mus musculus [33]
  Activity: Non-toxic
Plasmodium falciparum [34]
  inhibition at 0.00125 µM: 20%
Mus musculus [35]
  Activity: Non-toxic

## O=C(CCCCCCC(=O)Nc1ccc(-c2ccccc2)cc1)NO
Plasmodium falciparum [1]; Plasmodium falciparum, 3D7
  pIC50: 7.22
Plasmodium falciparum [2]; [36]
  pIC50: 7.00
Plasmodium falciparum [3]; [37]
  pIC50: 7.10
Plasmodium falciparum [4]; [38]
  pIC50: 6.96
Plasmodium falciparum [5]; [39]
  pIC50: 6.94
Plasmodium falciparum [6]; [40]
  pIC50: 6.94
Plasmodium falciparum [7]; [41]
  pIC50: 6.89
Plasmodium falciparum [8]; [42]
  pIC50: 7.07

## N[C@@H](Cc1ccccc1)C(=O)Nc1ccccc1-c1ccc(NC(=O)CCCCCCC(=O)NO)cc1
Plasmodium falciparum [1]; Plasmodium falciparum, 3D7
  pIC50: 6.35
Plasmodium falciparum [2]; [36]
  pIC50: 6.80
Plasmodium falciparum [3]; [37]
  pIC50: 7.02
Plasmodium falciparum [4]; [38]
  pIC50: 6.74
Plasmodium falciparum [5]; [39]
  pIC50: 6.76
Plasmodium falciparum [6]; [40]
  pIC50: 6.82
Plasmodium falciparum [7]; [41]
  pIC50: 6.66
Plasmodium falciparum [8]; [42]
  pIC50: 6.77

## O=C(CCCCCC(=O)Nc1cccc2cccnc12)NS
Plasmodium falciparum [1]; Plasmodium falciparum, 3D7
  pIC50: 5.34
Plasmodium falciparum [2]; [36]
  pIC50: 5.26
Plasmodium falciparum [3]; [37]
  pIC50: 5.17
Plasmodium falciparum [4]; [38]
  pIC50: 5.05
Plasmodium falciparum [5]; [39]
  pIC50: 5.00
Histone deacetylase
  IC50: 44 nM
Plasmodium falciparum [6]; [40]
  pIC50: 5.17
Plasmodium falciparum [7]; [41]
  pIC50: 5.01
Plasmodium falciparum [8]; [42]
  pIC50: 5.12
